HUVEC inhibit: human endothelial cell proliferation inhibition | HUVEC proliferation, CellTiter-Glo luminescence, 72 h; hits give low values | viability, % at 10 µM (by protocol) | 1.1% of 86,000 active;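 active = viability at or below 30%; inactive = viability above 30%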
Jurkat tox 60K: reduces viability or proliferation of Jurkat cells. Jurkat E6.1 viability, ATP luminescence, 48 h. inhibition, % at 4 µM. 1.2% of 56,000 active;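 active = inhibition above the mean inhibition of all tested compounds plus 3 SD, cut at about 28% in these data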
Fibroblast inh: blocks proliferation of human lung fibroblasts | LL 47 human lung fibroblast viability, ATP luminescence; hits give low values | viability, % at 10 µM | 1.1% of 85,000 active | AID 719;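 active = viability at or below 50% in the single dose screen; inactive = viability above 50%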;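 also: compound exposure lasted 72 h before the ATP readout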
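Material: human lung fibroblast line LL 47, low passage; Evaluation: viability percentage against median untreated-cell control; Buffer or medium: 15% FBS in IMEM; Incubation: 72 h compound exposure at 37 °C after overnight plating; Dosing: 0.1% DMSO in all compound wells; Measured by: CellTiter-Glo luminescence.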
H69AR growth 86K: growth inhibitors of human H69AR lung tumor cells. viability, % at 10 µM. H69AR lung tumor viability, ATP luminescence, 72 h; hits give low values. 6% of 85,000 active. AID 598;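 active = viability at or below 40%; inactive = viability above 40%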;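 also: multidrug resistant small cell line overexpressing MRP-1 efflux transporter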
Numbers stand for hits; – = inactive; · = not tested or not shown. Shown are actives, neighbours in structure and some others; about 6.6% of the full set was active somewhere.

SMILES | HUVEC inhibit | Jurkat tox 60K | Fibroblast inh | H69AR growth 86K
CCOC(=O)c1ccc(NC(=O)CSc2nc(NC(=O)c3ccccc3)c3c(C)c(C)oc3n2)cc1 | – | · | – | 22
Cc1cc2c(c(=O)n1Cc1cccnc1)C(Cc1ccccc1)C(C#N)=C(N)O2 (centres undefined) | – | – | – | –
CCCSc1nc(SCC(=O)NCc2ccccc2)c2c3c(sc2n1)COC(C)(CC)C3 (centres undefined) | – | · | – | 37
Cc1ccc(C)c(N2CCN(CCCNC(=O)Cn3cc4c(n3)CCCCC4)CC2)c1 | 21.9 | – | – | –
Cc1ccc(S(=O)(=O)C2(C(=O)Nc3cccc(F)c3)CC2)cc1 | – | – | – | –
Cc1ccc(-c2nnn(CC(=O)N(c3ccc(F)cc3)C(C(=O)NC(C)(C)C)c3ccco3)n2)o1 (centres undefined) | – | · | – | 32
COc1ccc(NC(=O)CSc2nc(C)c3c(c2C#N)CCCC3)cc1 | – | · | – | –
O=C(Nc1nnc(-c2ccccc2Cl)o1)c1cccnc1 | – | – | – | –
CCN(CC)/C(=N/S(=O)(=O)c1ccc(C)cc1)c1ccccc1 | – | · | – | –
CC1(C)N=C(SCC(=O)Nc2ccc(Cl)cc2)C(c2ccc(Cl)cc2)=N1 | – | · | – | 8.4
CC(=O)Nc1ccc(S(=O)(=O)NC2=C(N3CCN(c4ccc(F)cc4)CC3)C(=O)c3ccccc3C2=O)cc1 | 4.8 | · | – | –
O=C1/C(=C/c2cccnc2)Oc2cc(OS(=O)(=O)c3ccccc3)ccc21 | – | · | – | 3.4
CCc1nc(SCC(=O)NCc2ccco2)c2c3c(sc2n1)CCCC3 | – | – | – | –
CCOC(=O)N1CCC(NC(=O)c2ccc3c(c2)N(Cc2ccc(F)cc2)CCS3)CC1 | – | · | – | 24
COC(=O)c1cc(Nc2ncnc3c2cnn3-c2ccccc2)cc(C(=O)OC)c1 | · | – | · | ·
Cc1ccccc1C(=O)Nc1nc2n(n1)C(c1ccccc1)CC(=O)N2 (centres undefined) | – | · | – | –
Cc1sc2nc(CN3CCCC3)nc(N3CCN(S(=O)(=O)c4cccs4)CC3)c2c1C | 6.4 | · | – | –
CC(C)(C)c1cc(C(=O)NCc2ccccc2)ccn1 | – | – | – | –
CCN1CCN(c2ccc(NC(=O)c3cccc(OCc4ccccc4)c3)cc2)CC1 | – | · | – | –
CCC(Oc1ccccc1)C(=O)N1CC(C)CC(C)C1 (centres undefined) | – | – | – | –
CCCCCCCCCCn1c2c(c(=N)c3c1CCC3)CCC2 | 4.3 | · | 8.6 | 1.8
CCCCn1c(SCC(=O)Nc2sc3c(c2C(N)=O)CCC3)nnc1-c1ccccc1 | – | · | – | 25
CCOC(=O)c1cc(C#N)c(N)nc1C | – | – | – | –
COc1ccc2c(c1)Cc1sc(NC(=O)c3ccccc3)nc1-2 | – | · | – | 11
CCCCn1c(/N=C/c2c[nH]c3ccccc23)nc2ccccc21 | – | · | – | 1.9
SMILES | HUVEC inhibit | Jurkat tox 60K | Fibroblast inh | H69AR growth 86K
O=C(COc1ccccc1)Nc1cccc(-c2nnc(-c3ccccc3)o2)c1 | – | – | – | –
CN1CCN(C2=Cc3ccccc3Sc3cc(F)c(Cl)cc32)CC1 | 8.8 | · | – | 0.0
O=C1C(Cl)=C(NCC2CCCO2)C(=O)N1c1ccccc1 (centres undefined) | – | – | – | –
COc1ccc(Nc2ncnc3c2oc2ccccc23)cc1 | – | – | – | 38.7
CCCOc1ccccc1NC(=O)/C=C/C(N)=O | – | · | – | 2.1
CC1(C)CC(=O)C(C=NCCN2CCN(CCc3ccccc3)CC2)=C(O)C1 | – | · | – | –
Cc1ccccc1OC(=O)C1C(c2ccccc2)C(C(=O)O)C1c1ccccc1 (centres undefined) | – | · | – | –
CCN(CC)CCCN1C(=O)C(O)=C(C(C)=O)C1c1ccc(OC)cc1OC (centres undefined) | – | – | – | –
Cn1c(=O)c2c(SCC(=O)N3CCOCC3)nc(CC(C)(C)C)nc2n(C)c1=O | – | – | 35 | 24
Cc1ccc2cc(CN(CCN3CCCC3)C(=O)Nc3ccc(F)cc3)c(=O)[nH]c2c1C | – | – | – | 38
COc1ccccc1N1CCN(CC(=O)Nc2cc(F)ccc2C)CC1 | – | · | – | –
CC(=O)c1ccc(N2CCN(C(=O)COc3ccccc3F)CC2)c(F)c1 | – | · | – | –
CCC(C)(C)n1nnnc1C(c1ccc(C)cc1)N1CCN(Cc2ccc3c(c2)OCO3)CC1 (centres undefined) | – | · | – | –
CN(C)CCNc1oc(-c2cccc(Cl)c2)nc1C#N | – | · | – | –
COCCCNC(=O)c1cc2c(=O)n(C)c3ccccc3c2n1C | – | – | – | 24
COc1cccc(NC(=O)COC(=O)c2c3c(nc4ccccc24)CCC(C)C3)c1 (centres undefined) | – | · | – | 23
